pIC50: −log10 of the molar value. Activity calls are given as the source filed them. The calls are words filed in the database; no cut-off is given here.
Assays:
HCT-116 [1] = experiment: Induction of apoptosis in human HCT-116 cells assessed as increase in caspace-9 protein expression at IC50 concentration after 24 hrs by ELISA; assay type: functional
How it was run: (§1)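 Cells treated at IC50 for 24 h and lysed in cell extraction buffer. Lysate diluted in standard diluent buffer and human caspase-3, -7, -9, Bax and Bcl-2 quantified by immunoassay kit (pg/mL). Fold change calculated against untreated control cells.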

HCT-116 [2] = experiment: Induction of apoptosis in human HCT-116 cells assessed as increase in caspace-3 protein expression at IC50 concentration after 24 hrs by ELISA; assay type: functional; how it was run: as §1
HCT-116 [3] = experiment: Induction of apoptosis in human HCT-116 cells assessed as increase in Bax protein expression at IC50 concentration after 24 hrs by ELISA; assay type: functional; how it was run: as §1
Mus musculus [4] = experiment: Anticonvulsant activity against mouse model of LiCa/pilocarpine-induced status epilepticus assessed as amplitude at 20 mg/kg, po for 10 days by EEG method relative to control; assay type: functional; conditions: time 10 day
How it was run: (§2)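 Male mice (20-30 g), five per group, dosed orally once daily for 10 days. Status epilepticus was then induced with LiCa (3 mEq/kg i.p.), atropine sulfate (1 mg/kg i.p.) 30 min before pilocarpine, and pilocarpine HCl (300 mg/kg i.p.) 2 h after LiCa. Normal controls received oral distilled water. Comparators were untreated SE, phenytoin and lamotrigine. One-way ANOVA with Tukey post-hoc; mean ± SD.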

HCT-116 [5] = experiment: Induction of apoptosis in human HCT-116 cells assessed as early apoptotic cells at IC50 concentration after 24 hrs by annexin-V-FITC/PI staining based flow cytometric analysis (reference value: 0.34%); assay type: functional
HCT-116 [6] = experiment: Induction of cell cycle arrest in human HCT-116 cells assessed as cell accumulation at pre-G1 phase at IC50 concentration after 24 hrs by propidium iodide staining based flow cytometric analysis (reference value: 2.02%); assay type: functional
Mus musculus [7] = experiment: Anticonvulsant activity against mouse model of LiCa/pilocarpine-induced status epilepticus assessed as delta at 20 mg/kg, po for 10 days by EEG method relative to control; assay type: functional; conditions: time 10 day; how it was run: as §2
Mus musculus [8] = experiment: Anticonvulsant activity against mouse model of LiCa/pilocarpine-induced status epilepticus assessed as mean power frequency at 20 mg/kg, po for 10 days by EEG method relative to control; assay type: functional; conditions: time 10 day; how it was run: as §2
[9] = molecular target: Epidermal growth factor receptor (Homo sapiens, UniProt P00533, T790M); experiment: Inhibition of EGFR T790M mutant (unknown origin)
[10] = molecular target: T1, Receptor tyrosine-protein kinase erbB-2 (Homo sapiens, UniProt P04626); experiment: Inhibition of HER2 (unknown origin)
How it was run: (§3)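 Cell-free immunoassay kit measuring EGFR T790M/HER2 kinase inhibition. Percent inhibition screened at 10 µM. IC50 obtained from four concentrations (0.01-10 µM) by fitting E(%) = Emax/(1+[I]/ID50) to a dose-response curve. Mean of two independent replicates.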

Mus musculus [11] = experiment: Anticonvulsant activity against mouse model of LiCa/pilocarpine-induced status epilepticus assessed as total power at 20 mg/kg, po for 10 days by EEG method relative to control; assay type: functional; conditions: time 10 day; how it was run: as §2
HCT-116 [12] = experiment: Induction of apoptosis in human HCT-116 cells assessed as late apoptotic cells at IC50 concentration after 24 hrs by annexin-V-FITC/PI staining based flow cytometric analysis (reference value: 1.31%); assay type: functional
[13] = molecular target: T1, Receptor tyrosine-protein kinase erbB-2; experiment: Inhibition of HER2 (unknown origin) at 10 uM relative to control; how it was run: as §3
HCT-116 [14] = experiment: Induction of cell cycle arrest in human HCT-116 cells assessed as cell accumulation at S phase at IC50 concentration after 24 hrs by propidium iodide staining based flow cytometric analysis (reference value: 37.66%); assay type: functional
HCT-116 [15] = experiment: Induction of apoptosis in human HCT-116 cells assessed as decrease in Bcl-2 protein expression at IC50 concentration after 24 hrs by ELISA; assay type: functional; how it was run: as §1
Mus musculus [16] = experiment: Anticonvulsant activity against mouse model of LiCa/pilocarpine-induced status epilepticus assessed as power pV2 at 20 mg/kg, po for 10 days by EEG method relative to control; assay type: functional; conditions: time 10 day; how it was run: as §2
HCT-116 [17] = experiment: Induction of cell cycle arrest in human HCT-116 cells assessed as cell increase in accumulation at G2/M phase at IC50 concentration after 24 hrs by propidium iodide staining based flow cytometric analysis; assay type: functional
HCT-116 [18] = experiment: Induction of apoptosis in human HCT-116 cells assessed as increase in late apoptotic cells at IC50 concentration after 24 hrs by annexin-V-FITC/PI staining based flow cytometric analysis; assay type: functional
Mus musculus [19] = experiment: Anticonvulsant activity against mouse model of LiCa/pilocarpine-induced status epilepticus assessed as theta at 20 mg/kg, po for 10 days by EEG method relative to control; assay type: functional; conditions: time 10 day; how it was run: as §2
HCT-116 [20] = experiment: Induction of apoptosis in human HCT-116 cells assessed as increase in Bax/Bcl-2 ratio at IC50 concentration after 24 hrs by ELISA; assay type: functional, cell-based; how it was run: as §1
HCT-116 [21] = experiment: Induction of apoptosis in human HCT-116 cells assessed as increase in caspace-7 protein expression at IC50 concentration after 24 hrs by ELISA; assay type: functional; how it was run: as §1
HCT-116 [22] = experiment: Induction of apoptosis in human HCT-116 cells assessed as increase in early apoptotic cells at IC50 concentration after 24 hrs by annexin-V-FITC/PI staining based flow cytometric analysis; assay type: functional
Mus musculus [23] = experiment: Anticonvulsant activity against mouse model of LiCa/pilocarpine-induced status epilepticus assessed as MDA level in brain at 20 mg/kg, po for 10 days by calorimetric method relative to control; assay type: functional; conditions: time 10 day; how it was run: as §2
Mus musculus [24] = experiment: Anticonvulsant activity against mouse model of LiCa/pilocarpine-induced status epilepticus assessed as total power density at 20 mg/kg, po for 10 days by EEG method relative to control; assay type: functional; conditions: time 10 day; how it was run: as §2
Mus musculus [25] = experiment: Anticonvulsant activity against mouse model of LiCa/pilocarpine-induced status epilepticus assessed as Glutamate level in brain at 20 mg/kg, po for 10 days by ELISA relative to control; assay type: functional; conditions: time 10 day; how it was run: as §2
WI-38 = experiment: Cytotoxicity against human WI-38 cells assessed as reduction in cell viability after 48 hrs by MTT assay; assay type: cell-based; conditions: WI-38, 48 h
How it was run: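 Cells from ATCC grown in DMEM with 10% FBS, insulin and 1% penicillin-streptomycin. Plated at 1.2-1.8 × 10,000 cells/well for 24 h, then exposed to compounds in DMSO vehicle for 48 h. MTT 0.5 mg/ml added for 2 h; absorbance read at 570 nm. Experiments run in triplicate.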

Mus musculus [26] = experiment: Anticonvulsant activity against mouse model of LiCa/pilocarpine-induced status epilepticus assessed as GABA level in brain at 20 mg/kg, po for 10 days by ELISA relative to control; assay type: functional; conditions: time 10 day; how it was run: as §2
Mus musculus [27] = experiment: Anticonvulsant activity against mouse model of LiCa/pilocarpine-induced status epilepticus assessed as amplitude density at 20 mg/kg, po for 10 days by EEG method relative to control; assay type: functional; conditions: time 10 day; how it was run: as §2
Mus musculus [28] = experiment: Anticonvulsant activity against mouse model of LiCa/pilocarpine-induced status epilepticus assessed as alpha at 20 mg/kg, po for 10 days by EEG method relative to control; assay type: functional; conditions: time 10 day; how it was run: as §2
HCT-116 [29] = experiment: Induction of cell cycle arrest in human HCT-116 cells assessed as cell accumulation at G2/M phase at IC50 concentration after 24 hrs by propidium iodide staining based flow cytometric analysis (reference value: 15.39%); assay type: functional
Mus musculus [30] = experiment: Anticonvulsant activity against mouse model of LiCa/pilocarpine-induced status epilepticus assessed as spectral edge frequency at 20 mg/kg, po for 10 days by EEG method relative to control; assay type: functional; conditions: time 10 day; how it was run: as §2
Mus musculus [31] = experiment: Anticonvulsant activity against mouse model of LiCa/pilocarpine-induced status epilepticus assessed as GSH level in brain at 20 mg/kg, po for 10 days by calorimetric method relative to control; assay type: functional; conditions: time 10 day; how it was run: as §2
HCT-116 [32] = experiment: Induction of cell cycle arrest in human HCT-116 cells assessed as cell accumulation at G1 phase at IC50 concentration after 24 hrs by propidium iodide staining based flow cytometric analysis (reference value: 46.95%); assay type: functional

T1 sequence (P04626 whole entry): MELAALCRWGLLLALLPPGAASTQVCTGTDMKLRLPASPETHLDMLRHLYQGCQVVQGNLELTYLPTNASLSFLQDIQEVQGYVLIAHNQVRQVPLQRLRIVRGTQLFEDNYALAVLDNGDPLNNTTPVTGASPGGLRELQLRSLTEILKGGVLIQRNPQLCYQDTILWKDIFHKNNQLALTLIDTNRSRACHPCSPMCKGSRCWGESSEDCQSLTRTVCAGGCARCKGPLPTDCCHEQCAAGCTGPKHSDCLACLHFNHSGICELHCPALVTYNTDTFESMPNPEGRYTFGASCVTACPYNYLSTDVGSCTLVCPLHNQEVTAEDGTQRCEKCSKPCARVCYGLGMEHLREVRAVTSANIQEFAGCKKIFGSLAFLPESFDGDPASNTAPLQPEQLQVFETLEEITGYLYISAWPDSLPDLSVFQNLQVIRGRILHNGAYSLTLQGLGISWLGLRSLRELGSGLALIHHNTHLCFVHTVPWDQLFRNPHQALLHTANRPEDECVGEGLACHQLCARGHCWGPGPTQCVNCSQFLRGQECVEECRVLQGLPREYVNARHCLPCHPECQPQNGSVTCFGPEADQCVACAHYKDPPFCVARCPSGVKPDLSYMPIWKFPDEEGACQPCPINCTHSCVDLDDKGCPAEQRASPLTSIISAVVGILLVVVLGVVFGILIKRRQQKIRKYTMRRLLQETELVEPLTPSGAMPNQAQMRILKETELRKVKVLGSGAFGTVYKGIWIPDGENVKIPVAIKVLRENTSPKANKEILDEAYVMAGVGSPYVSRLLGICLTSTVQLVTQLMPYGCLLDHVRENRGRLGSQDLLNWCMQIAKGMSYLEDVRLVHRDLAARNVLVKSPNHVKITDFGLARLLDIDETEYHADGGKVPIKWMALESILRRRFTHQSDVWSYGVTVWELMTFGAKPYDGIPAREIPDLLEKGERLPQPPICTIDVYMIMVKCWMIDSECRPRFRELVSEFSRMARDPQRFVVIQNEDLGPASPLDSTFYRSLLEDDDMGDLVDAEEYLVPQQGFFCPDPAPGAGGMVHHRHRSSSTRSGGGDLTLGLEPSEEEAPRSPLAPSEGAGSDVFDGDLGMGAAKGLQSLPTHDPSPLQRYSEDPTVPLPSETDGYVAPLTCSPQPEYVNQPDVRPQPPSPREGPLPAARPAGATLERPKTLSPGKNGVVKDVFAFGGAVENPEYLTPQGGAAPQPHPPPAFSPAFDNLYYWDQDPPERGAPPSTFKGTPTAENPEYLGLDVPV
Chain of Epidermal growth factor receptor (P00533 25-1210 T790M limits assumed): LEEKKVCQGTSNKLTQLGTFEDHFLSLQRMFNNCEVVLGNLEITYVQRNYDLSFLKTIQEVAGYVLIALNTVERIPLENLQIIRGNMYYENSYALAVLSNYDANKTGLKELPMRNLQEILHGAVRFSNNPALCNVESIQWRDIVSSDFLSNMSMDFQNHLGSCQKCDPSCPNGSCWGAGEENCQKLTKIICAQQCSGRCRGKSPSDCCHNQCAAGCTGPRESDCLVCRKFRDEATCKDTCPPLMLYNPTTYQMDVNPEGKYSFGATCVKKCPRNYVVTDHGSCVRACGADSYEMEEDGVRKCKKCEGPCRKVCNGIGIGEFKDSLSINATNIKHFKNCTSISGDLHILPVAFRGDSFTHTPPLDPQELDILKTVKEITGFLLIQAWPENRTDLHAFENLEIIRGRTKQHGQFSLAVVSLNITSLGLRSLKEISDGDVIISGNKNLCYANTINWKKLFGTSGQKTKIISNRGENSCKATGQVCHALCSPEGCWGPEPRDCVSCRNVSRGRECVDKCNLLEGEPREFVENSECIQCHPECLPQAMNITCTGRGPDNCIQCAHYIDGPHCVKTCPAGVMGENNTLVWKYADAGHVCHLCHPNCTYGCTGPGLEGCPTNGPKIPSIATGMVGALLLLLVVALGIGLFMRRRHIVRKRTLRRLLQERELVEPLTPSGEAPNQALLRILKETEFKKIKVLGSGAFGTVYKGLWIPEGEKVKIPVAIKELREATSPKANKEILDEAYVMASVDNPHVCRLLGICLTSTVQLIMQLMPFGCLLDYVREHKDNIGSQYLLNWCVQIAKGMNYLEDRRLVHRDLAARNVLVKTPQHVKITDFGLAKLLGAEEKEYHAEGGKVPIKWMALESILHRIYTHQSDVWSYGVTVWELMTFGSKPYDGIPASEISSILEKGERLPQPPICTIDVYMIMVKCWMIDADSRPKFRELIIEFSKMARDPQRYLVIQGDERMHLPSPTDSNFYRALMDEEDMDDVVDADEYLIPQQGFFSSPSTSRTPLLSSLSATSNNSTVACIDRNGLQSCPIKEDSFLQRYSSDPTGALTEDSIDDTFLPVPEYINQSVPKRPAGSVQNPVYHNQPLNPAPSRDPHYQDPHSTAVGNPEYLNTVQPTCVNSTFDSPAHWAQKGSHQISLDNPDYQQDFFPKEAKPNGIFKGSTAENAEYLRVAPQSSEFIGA

Q: What does the source list for `Cc1ccc(C2=N/C(=C/c3ccc(Cl)cc3)C(=O)NN2C(=O)Cc2nc3c(c(C)nn3-c3ccccc3)c(=O)[nH]2)cc1`?
A: fold change (FC) (HCT-116 [1]): 16.5; fold change (FC) (HCT-116 [2]): 18.5; fold change (FC) (HCT-116 [3]): 6.9; Activity (Mus musculus [4]): 50.22%; Activity (HCT-116 [5]): 10.37%; Activity (HCT-116 [6]): 17.35%; Activity (Mus musculus [7]): 229.74%; Activity (Mus musculus [8]): -24.4%; pIC50 [9]: 6.37; pIC50 [10]: 6.20; Activity (Mus musculus [11]): 2.62%; Activity (HCT-116 [12]): 2.72%; inhibition [13]: 72.6%; Activity (HCT-116 [14]): 31.42%; fold change (FC) (HCT-116 [15]): 3.8; Activity (Mus musculus [16]): 121.31%; fold change (FC) (HCT-116 [17]): 2.98; fold change (FC) (HCT-116 [18]): 2; Activity (Mus musculus [19]): 44.83%; Activity (HCT-116 [20]): Active; fold change (FC) (HCT-116 [21]): 20; fold change (FC) (HCT-116 [22]): 30.79; Activity (Mus musculus [23]): -57.67%; Activity (Mus musculus [24]): 176.8%; Activity (Mus musculus [25]): -37.61%; pIC50 (WI-38): 7.53; Activity (Mus musculus [26]): 56.77%; Activity (Mus musculus [27]): 62.01%; Activity (Mus musculus [28]): 31.95%; Activity (HCT-116 [29]): 45.94%; Activity (Mus musculus [30]): -16.14%; Activity (Mus musculus [31]): 134.61%; Activity (HCT-116 [32]): 22.64%

From ChEMBL document CHEMBL4732181, “Pyrazolo[3,4-d]pyrimidine-based dual EGFR T790M/HER2 inhibitors: Design, synthesis, structure-activity relationship and biological activity as potential antitumor and anticonvulsant agents” (Eur J Med Chem, 2021)
